{"data": "Results pooled from the literature", "cell line": "HCT-116", "read-out": "cell growth or viability", "note": "Protocols differ between the studies behind these lines."}
{"SMILES": "O=C(NC(=S)NC1CCCCC1)c1ccc2ccccc2c1", "conditions": "48 h", "IC50": "4.62 µM"}
{"SMILES": "CC[C@H](C)C(=O)O[C@H]1C[C@H](O)C=C2C=C[C@H](C)[C@H](CC[C@@H](O)C[C@@H](O)CC(=O)O)[C@H]21", "test": "SRB", "conditions": "72 h", "IC50": "1.57 µg/mL"}
{"SMILES": "COCCCOc1ccnc(COc2ccc(NC(=O)Nc3ccc(Cl)c(C(F)(F)F)c3)cc2)c1C", "test": "MTT", "conditions": "72 h", "IC50": "10.1 µM"}
{"SMILES": "COC(=O)/C=C1\\S/C(=N\\C(=O)c2ccc3ccccc3c2)N(C2CCCCC2)C1=O", "conditions": "48 h", "IC50": "12.2 µM"}
{"SMILES": "COc1ccnc(COc2ccc(NC(=O)Nc3ccc(Cl)cc3)cc2)c1OC", "test": "MTT", "conditions": "72 h", "IC50": "12.8 µM"}
{"SMILES": "O=C(NC(=S)NCc1ccccc1)c1ccc2ccccc2c1", "conditions": "48 h", "IC50": "4.55 µM"}
{"SMILES": "O=c1c(O)c(-c2ccc(O)cc2)oc2cc(O)cc(O)c12", "test": "WST-1", "conditions": "48 h", "IC50": "44.7 µM"}
{"SMILES": "COc1cc([C@@H]2c3cc4c(cc3[C@@H](O[C@@H]3O[C@@H]5CO[C@@H](C)O[C@H]5[C@H](O)[C@H]3O)[C@H]3COC(=O)[C@H]23)OCO4)cc(OC)c1O", "test": "MTS", "conditions": "48 h", "IC50": "23.3 µM"}
{"SMILES": "COc1cccc2c3c(c[n+](C)c12)sc1cccc(F)c13", "test": "MTT", "conditions": "72 h", "IC50": "6.8 µM"}
{"SMILES": "COc1cc([C@@H]2c3cc4c(cc3[C@@H](O[C@@H]3O[C@@H]5CO[C@@H](C)O[C@H]5[C@H](O)[C@H]3O)[C@H]3COC(=O)[C@H]23)OCO4)cc(OC)c1O", "test": "MTS", "conditions": "72 h", "IC50": "18.3 µM"}
{"SMILES": "O=C(Nc1nnc(-c2cc3ccccc3[nH]2)s1)c1cc2c([nH]c3ccccc32)c(-c2ccc(F)cc2)n1", "test": "MTT", "conditions": "72 h", "IC50": "6.22 µM"}
{"SMILES": "CC1=C(O)C(=O)C=C2C1=CC=C1[C@@]2(C)CC[C@@]2(C)[C@@H]3C[C@](C)(C(=O)OCCCN4C(=O)C5C=CC=CC5C4=O)CC[C@]3(C)CC[C@]12C (stereo partly drawn)", "test": "MTT", "conditions": "48 h", "IC50": "0.64 µM"}
{"SMILES": "COc1c(C)cnc(COc2ccc(NC(=O)Nc3ccc(Cl)cc3)cc2)c1C", "test": "MTT", "conditions": "72 h", "IC50": "19.3 µM"}
{"SMILES": "c1ccc2cc(-c3nnc(NC4CCCCC4)[nH]3)ccc2c1", "conditions": "48 h", "IC50": "2.53 µM"}
{"SMILES": "O=c1cc(CCl)c2cc(O)ccc2o1", "test": "MTT", "conditions": "36 h", "IC50": "> 20 µM"}
{"SMILES": "COC(=O)c1ccc(-n2nc(SC)nc2N)cc1", "test": "MTT", "IC50": "39.1 µM"}
{"SMILES": "O=C(NC(=S)NCc1ccc(CNC(=S)NC(=O)c2ccc3ccccc3c2)cc1)c1ccc2ccccc2c1", "conditions": "48 h", "IC50": "1.35 µM"}
{"SMILES": "Cc1c(C)c2c(O)cc(O)cc2oc1=O", "test": "MTT", "conditions": "36 h", "IC50": "> 20 µM"}
{"SMILES": "NC(=O)NOCCCCCCCCCCCCCCCCCCCC[P+](c1ccccc1)(c1ccccc1)c1ccccc1", "test": "imaging", "IC50": "0.23 µM"}
{"SMILES": "COc1c(C)cnc(COc2ccc(NC(=O)Nc3cc(F)cc(F)c3)cc2)c1C", "test": "MTT", "conditions": "72 h", "IC50": "10.8 µM"}
{"SMILES": "CSc1nc(NC(=S)NCCc2ccccc2)n(-c2ccc(C(=O)O)cc2)n1", "test": "MTT", "IC50": "45.8 µM"}
{"SMILES": "CC(=O)SCc1cc(=O)oc2cc(O)ccc12", "test": "MTT", "conditions": "36 h", "IC50": "> 20 µM"}
{"SMILES": "CC(=O)O[C@H]1C(=O)[C@@]2(C)[C@H]([C@H](OC(=O)c3ccccc3)[C@]3(O)C[C@H](OC(=O)[C@H](O)[C@@H](NC(=O)c4ccccc4)c4ccccc4)C(C)=C1C3(C)C)[C@]1(OC(C)=O)CO[C@@H]1C[C@@H]2O", "test": "fluorescence", "conditions": "72 h", "IC50": "0.0019 µM"}
{"SMILES": "C=CC(=O)N1CCC[C@@H](n2nc(-c3ccc(Oc4ccccc4)cc3)c3c(N)ncnc32)C1", "IC50": "> 10 µM"}
{"SMILES": "O=c1ccc2ccc(O)c(CO)c2o1", "test": "MTT", "conditions": "36 h", "IC50": "> 20 µM"}
{"SMILES": "NC(=O)NOCCCCCCCCCCCC[P+](c1ccccc1)(c1ccccc1)c1ccccc1", "test": "imaging", "IC50": "1.8 µM"}
{"SMILES": "O=C(/C=C/c1ccc(O)c(O)c1)O[C@@H]1C[C@](O)(C(=O)O)C[C@@H](O)[C@H]1O", "test": "WST-1", "conditions": "48 h", "IC50": "27.9 µM"}
{"SMILES": "O=C(Nc1nnnn1C1CCCCC1)c1ccc2ccccc2c1", "conditions": "48 h", "IC50": "3.06 µM"}
{"SMILES": "COc1cc(CNC(=O)CCCC/C=C/C(C)C)ccc1OCc1cn(-c2ccc(C#N)cc2)nn1", "test": "SRB", "IC50": "10.5 µM"}
{"SMILES": "CC(=O)c1ccc(-c2cccc(NC(=O)CCc3cccc4c3B(O)OC4)c2)cc1", "test": "ATP luminescence", "conditions": "72 h", "IC50": "0.28 µM"}
{"SMILES": "COc1ccnc(COc2ccc(NC(=O)Nc3cccc(C(F)(F)F)c3)cc2)c1OC", "test": "MTT", "conditions": "72 h", "IC50": "22.9 µM"}
{"SMILES": "CSc1nc(/N=C/c2cc([N+](=O)[O-])ccc2O)n(-c2ccc(C(=O)O)cc2)n1", "test": "MTT", "IC50": "60.3 µM"}
{"SMILES": "COc1ccc(NC(=O)Nc2ccc(OCc3nccc(OC)c3OC)cc2)cc1", "test": "MTT", "conditions": "72 h", "IC50": "13.1 µM"}
{"SMILES": "O=C(O)c1ccc(-n2nc(Oc3ccccc3)nc2/N=C/c2cc([N+](=O)[O-])ccc2O)cc1", "test": "MTT", "IC50": "62.8 µM"}
{"SMILES": "COc1cc(CNC(=O)CCCC/C=C/C(C)C)ccc1OCc1cn(-c2ccc(C(F)(F)F)cc2)nn1", "test": "SRB", "IC50": "8.9 µM"}
{"SMILES": "O=c1cc(-c2ccc(O)c(O)c2)oc2cc(O)cc(O)c12", "test": "WST-1", "conditions": "48 h", "IC50": "11.1 µM"}
{"SMILES": "CC(C)[C@H](N)c1nc2cc(-c3ccncc3F)sc2c(=O)[nH]1", "test": "MTT", "IC50": "0.158 µM"}
{"SMILES": "CC1=C(O)C(=O)C=C2C1=CC=C1[C@@]2(C)CC[C@@]2(C)[C@@H]3C[C@](C)(C(=O)OCCCCCCCO)CC[C@]3(C)CC[C@]12C", "test": "MTT", "conditions": "48 h", "IC50": "0.93 µM"}
{"SMILES": "COc1cc(Nc2nccc(-c3cnn4nc(OC)ccc34)n2)cc(C(F)(F)F)c1", "test": "ATP luminescence", "IC50": "0.55 µM"}
{"SMILES": "CSc1nc(N)n(-c2ccc(C(=O)O)cc2)n1", "test": "MTT", "IC50": "61 µM"}
{"SMILES": "CCn1c(-c2nnc(NC(=O)c3cc4c([nH]c5ccccc54)c(-c4ccc(OC)cc4)n3)s2)cc2ccccc21", "test": "MTT", "conditions": "72 h", "IC50": "19.9 µM"}
{"SMILES": "CC(=O)SCc1cc(=O)oc2ccc(O)cc12", "test": "MTT", "conditions": "36 h", "IC50": "> 20 µM"}
{"SMILES": "Cc1c(OCC(F)(F)F)ccnc1COc1ccc(NC(=O)Nc2ccc(Cl)cc2)cc1", "test": "MTT", "conditions": "72 h", "IC50": "3.9 µM"}
{"SMILES": "CC(=O)OCCOC(=O)[C@]1(C)CC[C@]2(C)CC[C@]3(C)C4=CC=C5C(=CC(=O)C(O)=C5C)[C@]4(C)CC[C@@]3(C)[C@@H]2C1", "test": "MTT", "conditions": "48 h", "IC50": "0.47 µM"}
{"SMILES": "O=C(/N=C1\\SCC(=O)N1C1CCCCC1)c1ccc2ccccc2c1", "conditions": "48 h", "IC50": "9.12 µM"}
{"SMILES": "COc1ccc(Nc2nc(-n3nc(C)cc3C)nc(-n3nc(C)cc3C)n2)cc1", "test": "MTT", "conditions": "72 h", "IC50": "3.66 µM"}
{"SMILES": "COc1ccc(NC(=O)Nc2ccc(OCc3nccc(OCC(F)(F)F)c3C)cc2)cc1", "test": "MTT", "conditions": "72 h", "IC50": "19.2 µM"}
{"SMILES": "COc1cc(-c2nc(C(=O)Nc3nnc(-c4cc5ccccc5n4C)s3)cc3c2[nH]c2ccccc23)cc(OC)c1OC", "test": "MTT", "conditions": "72 h", "IC50": "6.11 µM"}
